The results in this text go back to ChEMBL document CHEMBL1154720, “Synthesis and biological evaluation of novel 4-hydroxybenzaldehyde derivatives as tyrosinase inhibitors” (Eur J Med Chem, 2010).

Data set [1] deals with T1, Tyrosinase (Agaricus bisporus, UniProt O42713).
T1 sequence (O42713 whole entry): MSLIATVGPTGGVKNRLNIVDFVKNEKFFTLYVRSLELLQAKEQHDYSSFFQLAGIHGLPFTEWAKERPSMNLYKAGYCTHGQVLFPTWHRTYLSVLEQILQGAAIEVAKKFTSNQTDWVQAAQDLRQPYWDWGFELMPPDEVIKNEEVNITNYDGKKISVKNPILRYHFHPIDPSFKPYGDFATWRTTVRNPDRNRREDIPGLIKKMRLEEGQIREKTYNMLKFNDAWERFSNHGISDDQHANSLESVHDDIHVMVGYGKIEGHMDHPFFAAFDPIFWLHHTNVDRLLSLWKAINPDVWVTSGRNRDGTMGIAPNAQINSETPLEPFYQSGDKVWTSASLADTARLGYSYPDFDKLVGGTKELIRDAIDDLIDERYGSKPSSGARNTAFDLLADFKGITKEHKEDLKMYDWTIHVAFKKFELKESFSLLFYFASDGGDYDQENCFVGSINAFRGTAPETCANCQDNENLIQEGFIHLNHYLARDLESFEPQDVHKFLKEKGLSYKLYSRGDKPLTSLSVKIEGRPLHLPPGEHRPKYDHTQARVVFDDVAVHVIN
Description: Inhibition of mashroom tyrosinase assessed as oxidation of L-DOPA by spectrophotometry. In short, it runs like this: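 Mushroom tyrosinase diphenolase activity with L-DOPA as substrate. Compounds dissolved in DMSO and diluted with phosphate buffer pH 6.8, final DMSO 2.0%. Thirty units of enzyme pre-incubated with compound in 50 mM phosphate buffer (pH 6.8) for 10 min at 25 °C. Triplicate per concentration. IC50 interpolated from log concentration–inhibition curves (at least eight points), mean of three experiments.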

Data set [2] concerns the target T1, Tyrosinase. The data set is described as follows: Inhibition of mushroom tyrosinase assessed as oxidation of L-DOPA by Lineweaver-Burke plot analysis. In short, it runs like this:
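Kinetics use the same pre-incubation (10 min, 25 °C, 50 mM phosphate pH 6.8) and measurement time as the IC50 assay, with three inhibitor concentrations per compound including zero and L-DOPA varied. Initial velocity taken from absorbance change over time. Lineweaver–Burk plots were drawn, and KI was obtained from a secondary plot of intercept versus inhibitor concentration.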

The subject of a further data set is Mus musculus. The data set is described as follows: Toxicity in mouse at 1600 mg/kg/day, po measured for 20 days. Format: organism-based. Set-up: route oral. The conditions noted are these: in vivo, 480 h. In a few lines:
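Ten specific-pathogen-free mice, 4 weeks old, acclimated for one week at 20 ± 2 °C and 50 ± 10% relative humidity, weighing 20 ± 2 g. Mice were fasted 4 h, then given a single oral gavage in carboxymethyl cellulose (10 ml/kg; dosing solution 160 mg/ml). Vehicle served as negative control. Clinical signs and mortality were followed 20 days, then organs were examined at autopsy.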

Take `COC(=O)CNC(=O)COc1ccc(C=O)cc1`: at Tyrosinase [1], the concentration for half-maximal inhibition (IC50) was 170 µM. For the same molecule, the Ki at Tyrosinase [2] came out at 117 µM.

As to `CCC(C)C(NC(=O)COc1ccc(C=O)cc1)C(=O)OC` (stereo not drawn), the IC50 on Tyrosinase [1] amounted to 460 µM. Turning to `COC(=O)C(Cc1c[nH]c2ccccc12)NC(=O)COc1ccc(C=O)cc1` (stereo not drawn), the IC50 on Tyrosinase [1] is 110 µM. For the same molecule, at Tyrosinase [2], the inhibition constant Ki came to 54 µM. `COC(=O)C(Cc1ccc(O)cc1)NC(=O)COc1ccc(C=O)cc1` (stereo not drawn): the IC50 on Tyrosinase [1] amounted to 220 µM. In the case of `COC(=O)C(C)NC(=O)COc1ccc(C=O)cc1` (stereo not drawn), the IC50 at Tyrosinase [1] amounted to 160 µM. Also, at Tyrosinase [2], the inhibitory constant (Ki) turned out to be 125 µM. As to `COC(=O)C(CCSC)NC(=O)COc1ccc(C=O)cc1` (stereo not drawn), the IC50 at Tyrosinase [1] worked out at 400 µM. On the same count and under the same terms, in the case of `COC(=O)C1CCCN1C(=O)COc1ccc(C=O)cc1` (stereo not drawn) it was 760 µM; in that of `COC(=O)C(Cc1ccccc1)NC(=O)COc1ccc(C=O)cc1` (stereo not drawn), 480 µM; in that of `COC(=O)C(CC(C)C)NC(=O)COc1ccc(C=O)cc1` (stereo not drawn), 1650 µM. Turning to `O=Cc1ccc(OCCOC(=O)CCC(=O)O)cc1`, the half-inhibitory concentration (IC50) at Tyrosinase [1] turned out to be 620 µM.

Turning to `O=Cc1ccc(OCC2CO2)cc1` (stereo not drawn), the IC50 on Tyrosinase [1] came out at 590 µM. As to `O=Cc1ccc(OCOC(CO)CO)cc1`, the 50% inhibitory concentration (IC50) at Tyrosinase [1] turned out to be 270 µM. For `COCC(O)COc1ccc(C=O)cc1` (stereo not drawn), the half-maximal inhibitory concentration (IC50) on Tyrosinase [1] turned out to be 750 µM.

For the molecule `O=Cc1ccc(OCOCCO)cc1`, on Tyrosinase [1], the concentration for half-maximal inhibition (IC50) came out at 370 µM.

Take `O=Cc1ccc(OCCO)cc1`: the IC50 on Tyrosinase [1] came out at 2550 µM. Turning to `O=Cc1ccc(OCCOP(=O)(O)O)cc1`, the IC50 on Tyrosinase [1] was 820 µM. As for `COCCOCCOc1ccc(C=O)cc1`, at Tyrosinase [1], the half-maximal inhibitory concentration (IC50) is 900 µM. In the case of `COP(=O)(OC)OCCOc1ccc(C=O)cc1`, the Activity result with Mus musculus is “Non-toxic”. Moreover, the IC50 on Tyrosinase [1] came to 59 µM. Moreover, at Tyrosinase [2], the Ki was found to be 36.8 µM.

In the case of `CCCCOCCOc1ccc(C=O)cc1`, the half-maximal inhibitory concentration (IC50) on Tyrosinase [1] is 3260 µM. Regarding `COCCCCOc1ccc(C=O)cc1`, the concentration for half-maximal inhibition (IC50) at Tyrosinase [1] is 620 µM.

With `CCOP(=O)(OCC)OCCOc1ccc(C=O)cc1`, at Tyrosinase [1], the IC50 came to 550 µM. Turning to `O=Cc1ccc(OCC(O)CO)cc1` (stereo not drawn), the IC50 on Tyrosinase [1] turned out to be 1260 µM.

Turning to `COCCOc1ccc(C=O)cc1`, the IC50 on Tyrosinase [1] came to 660 µM.
